Laboratory results as given in ChEMBL document CHEMBL1156163, “(18)F Labeled benzimidazole derivatives as potential radiotracer for positron emission tomography (PET) tumor imaging” (Bioorg Med Chem, 2010).

Tests used:
[1] = Biodistribution in mouse S180 cells xenografted Kunming mouse tumor at 10 to 20 uCi, iv after 120 mins by gamma counting; format: ADME, organism-based, Neoplasm, CCRF S-180; details: in vivo, 2 h
[2] = Ratio of drug uptake in tumor to brain of mouse S180 cells xenografted Kunming mouse at 10 to 20 uCi, iv after 120 mins by gamma counting; format: ADME, organism-based, CCRF S-180; details: in vivo, 2 h
Liver [3] = test: Biodistribution in mouse S180 cells xenografted Kunming mouse liver at 10 to 20 uCi, iv after 5 mins by gamma counting; format: ADME, organism-based, CCRF S-180; details: in vivo
Muscle tissue [4] = test: Biodistribution in mouse S180 cells xenografted Kunming mouse muscle at 10 to 20 uCi, iv after 5 mins by gamma counting; format: ADME, organism-based, CCRF S-180; details: in vivo
Blood [5] = test: Biodistribution in mouse S180 cells xenografted Kunming mouse blood at 10 to 20 uCi, iv after 5 mins by gamma counting; format: ADME, organism-based, CCRF S-180; details: in vivo
[6] = Biodistribution in mouse S180 cells xenografted Kunming mouse tumor at 10 to 20 uCi, iv after 5 mins by gamma counting; format: ADME, organism-based, Neoplasm, CCRF S-180; details: in vivo
[7] = Ratio of drug uptake in tumor to blood of mouse S180 cells xenografted Kunming mouse at 10 to 20 uCi, iv after 5 mins by gamma counting; format: ADME, organism-based, CCRF S-180; details: tumour
Liver [8] = test: Biodistribution in mouse S180 cells xenografted Kunming mouse liver at 10 to 20 uCi, iv after 15 mins by gamma counting; format: ADME, organism-based, CCRF S-180; details: in vivo, 0.25 h
Muscle tissue [9] = test: Biodistribution in mouse S180 cells xenografted Kunming mouse muscle at 10 to 20 uCi, iv after 15 mins by gamma counting; format: ADME, organism-based, CCRF S-180; details: in vivo, 0.25 h
Blood [10] = test: Biodistribution in mouse S180 cells xenografted Kunming mouse blood at 10 to 20 uCi, iv after 15 mins by gamma counting; format: ADME, organism-based, CCRF S-180; details: in vivo, 0.25 h
Heart = test: Biodistribution in mouse S180 cells xenografted Kunming mouse heart at 10 to 20 uCi, iv after 30 mins by gamma counting; format: ADME, organism-based, CCRF S-180; details: in vivo, 0.5 h
Lung = test: Biodistribution in mouse S180 cells xenografted Kunming mouse lung at 10 to 20 uCi, iv after 30 mins by gamma counting; format: ADME, organism-based, CCRF S-180; details: in vivo, 0.5 h
[11] = Ratio of drug uptake in tumor to blood of mouse S180 cells xenografted Kunming mouse at 10 to 20 uCi, iv after 30 mins by gamma counting; format: ADME, organism-based, CCRF S-180; details: tumour, 0.5 h
[12] = Ratio of drug uptake in tumor to brain of mouse S180 cells xenografted Kunming mouse at 10 to 20 uCi, iv after 30 mins by gamma counting; format: ADME, organism-based, CCRF S-180; details: in vivo, 0.5 h
Brain = test: Biodistribution in mouse S180 cells xenografted Kunming mouse brain at 10 to 20 uCi, iv after 60 mins by gamma counting; format: ADME, organism-based, CCRF S-180; details: in vivo, 1 h
Pancreas = test: Biodistribution in mouse S180 cells xenografted Kunming mouse pancreas at 10 to 20 uCi, iv after 120 mins by gamma counting; format: ADME, organism-based, CCRF S-180; details: in vivo, 2 h
Blood [13] = test: Biodistribution in mouse S180 cells xenografted Kunming mouse blood at 10 to 20 uCi, iv after 120 mins by gamma counting; format: ADME, organism-based, CCRF S-180; details: in vivo, 2 h
Plasma = test: Metabolic stability in mouse plasma at 100 to 150 uCi after 3 hrs by HPLC analysis; format: ADME, cell-free
Method in brief: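 Radiotracer (100–150 µCi, 50 µL) incubated in 0.5 mL mouse plasma for 3 h. Plasma then mixed with 1 mL CH3CN and centrifuged 5 min at 13,200 rpm. Supernatant passed through a C18 Sep-Pak and analysed by HPLC.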

[14] = Octanol-water partition coefficient, log P at pH 7.4 after 5 mins; format: physicochemical
Method in brief: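 Shake-flask partition using 2.5 mL n-octanol and 2.5 mL 0.01 M PBS pH 7.4, with 0.01 mL radioactive sample added. Mixed vigorously for 5 min at room temperature, then centrifuged. Radioactivity counted in 0.01 mL of each phase.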

Stomach [15] = test: Biodistribution in mouse S180 cells xenografted Kunming mouse stomach at 10 to 20 uCi, iv after 5 mins by gamma counting; format: ADME, organism-based, CCRF S-180; details: in vivo
Method in brief: (§1)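 Female Kunming mice with subcutaneous S180 tumors (5 × 10^6 cells into right front flank, no anesthesia), used 7–14 days after inoculation at 18–22 g. Tracer in saline (10–20 µCi, 100 µL) given by tail vein; mice killed at 5, 15, 30, 60 and 120 min. Tissues excised, blotted, weighed and gamma-counted with decay correction. Reported as %ID/g, mean ± SD, n = 4.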

Stomach [16] = test: Biodistribution in mouse S180 cells xenografted Kunming mouse stomach at 10 to 20 uCi, iv after 15 mins by gamma counting; format: ADME, organism-based, CCRF S-180; details: in vivo, 0.25 h; method in brief: as §1
Stomach [17] = test: Biodistribution in mouse S180 cells xenografted Kunming mouse stomach at 10 to 20 uCi, iv after 30 mins by gamma counting; format: ADME, organism-based, CCRF S-180; details: in vivo, 0.5 h; method in brief: as §1
Stomach [18] = test: Biodistribution in mouse S180 cells xenografted Kunming mouse stomach at 10 to 20 uCi, iv after 60 mins by gamma counting; format: ADME, organism-based, CCRF S-180; details: in vivo, 1 h; method in brief: as §1
Stomach [19] = test: Biodistribution in mouse S180 cells xenografted Kunming mouse stomach at 10 to 20 uCi, iv after 120 mins by gamma counting; format: ADME, organism-based, CCRF S-180; details: in vivo, 2 h; method in brief: as §1

SMILES	Drug uptake [1] [% ID/g]	Ratio [2]	Drug uptake (Liver [3]) [% ID/g]	Drug uptake (Muscle tissue [4]) [% ID/g]	Drug uptake (Blood [5]) [% ID/g]	Drug uptake [6] [% ID/g]	Ratio [7]	Drug uptake (Liver [8]) [% ID/g]	Drug uptake (Muscle tissue [9]) [% ID/g]	Drug uptake (Blood [10]) [% ID/g]	Drug uptake (Heart) [% ID/g]	Drug uptake (Lung) [% ID/g]	Ratio [11]	Ratio [12]	Drug uptake (Brain) [% ID/g]	Drug uptake (Pancreas) [% ID/g]	Drug uptake (Blood [13]) [% ID/g]	also measured
N[C@@H](Cc1ccc(OCC[18F])cc1)C(=O)O [FLORETYROSINE F18]	2.15	2.95	7.67	2.88	6.81	2.08	0.31	5.6	3.34	3.3	3.27	8.57	1.02	2.54	0.94	0.09	1.12	
OC[C@H]1O[C@@H](O)[C@H]([18F])[C@@H](O)[C@@H]1O [FLUDEOXYGLUCOSE-F18]	1.7	1.33	1.35	1.56	1.09	1.27	1.17	0.47	1.14	0.46	2.69	0.64		0.61	2.11	0.78	0.11	
CCCc1nc2c(C)cc(C(=O)O)cc2n1CC[18F]	0.49	9.8	4.13	1.78	3.17	2.28	0.72	4.02	1.22	2.25	1.76	3.49	1.09	4.81	0.19	0.2	0.3	Stability (Plasma): Stable; logD at 5 min [14]: -0.5; Drug uptake (Stomach [15]): 5.52 % ID/g; Drug uptake (Stomach [16]): 4.33 % ID/g; Drug uptake (Stomach [17]): 3.87 % ID/g; Drug uptake (Stomach [18]): 3.23 % ID/g; Drug uptake (Stomach [19]): 1.14 % ID/g
